The results in this text go back to ChEMBL document CHEMBL1821603, “Bivalent bendamustine and melphalan derivatives as anticancer agents” (Eur J Med Chem, 2011).

Broadly, the T/C is the ratio of treated to control. A word on the half-life: it is how long it takes for the measured level to halve. High values mean slow loss, low ones fast loss.

One data set relates to MDA-MB-231. Kind of data set: Antiproliferative activity against human MDA-MB-231 cells after 72 hrs by crystal violet staining. Type of data set: functional, cell-based. The method in brief: (§1)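 MCF-7 or MDA-MB-231 cells (ATCC) in DMEM high glucose with 5% FCS, seeded at 7500 cells/mL and grown 3 days at 37 °C, 5% CO2. Compound was added from a DMF or methanol stock and incubated 72 h. Cells were glutardialdehyde-fixed and stained with crystal violet, and the dye was extracted with 70% ethanol for OD 578 nm. T/Ccorr = (T−C0)/(C−C0)×100, where C0 is the OD before treatment. Run 3 times.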

Data set [1] has as its system MCF7. Kind of data set: Cytostatic effect against human MCF7 cells at 10 uM after 72 hrs by crystal violet staining relative to uncreate control. It counts as functional. In outline: as §1
A short description of data set [2]: Half life in PBS buffer at pH 7.4. Type of data set: physicochemical.
For data set [3], the system named is MCF7. Kind of data set: Cytostatic effect against human MCF7 cells at 5 uM after 72 hrs by crystal violet staining relative to uncreate control. It counts as functional, cell-based. The method in brief: as §1
Data set [4] relates to MCF7. In words: Cytotoxicity against human MCF7 cells at 5 uM after 72 hrs by crystal violet staining. Type of data set: functional, cell-based. The method in brief: (§2)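 MCF-7 cells in DMEM high glucose with 5% FCS were seeded at 7500 cells/mL and grown 3 days at 37 °C, 5% CO2. Then exposed 72 h to compound added from a DMF or methanol stock. Biomass was read by crystal violet staining of glutardialdehyde-fixed cells, with 70% ethanol extraction and OD at 578 nm, against untreated control and pre-treatment OD. Three runs per substance.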

For data set [5], the system named is MCF7. Kind of data set: Cytotoxicity against human MCF7 cells at 1 uM after 72 hrs by crystal violet staining. Type of data set: functional, cell-based. In outline:
as §2

Data set [6] concerns MCF7. In words: Cytotoxicity against human MCF7 cells at 10 uM after 72 hrs by crystal violet staining. It counts as functional, cell-based. In outline: as §2

The source made the active and inactive calls. The rule behind the calls is not given here.

As to `N[C@@H](Cc1ccc(N(CCCl)CCCl)cc1)C(=O)O` [MELPHALAN], the outcome with MDA-MB-231 was Active. In the data set on MCF7 [1], this molecule yielded a T/C of 20%.
Turning to `CC(C)(C)OC(=O)N[C@@H](Cc1ccc(N(CCCl)CCCl)cc1)C(=O)OCCN1C(=O)C=CC1=O`, in the data set on MDA-MB-231, the result was Active.
In the case of `Cn1c(CCCC(=O)OCCN2C(=O)C=CC2=O)nc2cc(N(CCCl)CCCl)ccc21`, the result in the data set with MDA-MB-231 and in the data set on MCF7 [3] was Active. Also, the half-life in data set [2] was 10 h.
For `Cn1c(CCCC(=O)O)nc2cc(N(CCCl)CCCl)ccc21`, the outcome in the data set with MDA-MB-231 was Active. Moreover, the outcome in the data set on MCF7 [4], in the data set with MCF7 [5] and with MCF7 [6] was inactive.
